# Laboratory results from ChEMBL document CHEMBL4689842, “EUbOPEN Chemogenomics Library wave 1” (2021).
# System: HEK-293T
# Experiment: Multiplex assay against HEK293T;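 on Population Tubulin-Different-Phenotype (%): share of the cells with healthy nuclei that show this phenotype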
# Type: toxicity, cell-based
# Details: human
# Summary of the method: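 Values for tubulin, mitochondrial-mass and membrane-permeability phenotypes are per cents of cells with healthy nuclei. These cells were identified by CellPathfinder machine-learning gating of live cells that had been stained at seeding with Hoechst33342, BioTracker Green Microtubule Cytoskeleton Dye, MitoTracker Red and Annexin V Alexa Fluor 680 and imaged on a CQ1 microscope at 37°C and 5% CO2 after compound addition. The gating first set Hoechst high-intensity objects apart from normal cells, then split normal cells into healthy, pyknosed or fragmented nuclei, and pyknosed cells into mitotic or apoptotic.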
# [1] = 12 h, 1 µM, compound concentration 1 uM, replicate 1
# [2] = 12 h, 1 µM, compound concentration 1 uM, replicate 2
# [3] = 12 h, 10 µM, compound concentration 10 uM, replicate 1
# [4] = 12 h, 10 µM, compound concentration 10 uM, replicate 2
# [5] = 24 h, 1 µM, compound concentration 1 uM, replicate 1
# [6] = 24 h, 1 µM, compound concentration 1 uM, replicate 2
# [7] = 24 h, 10 µM, compound concentration 10 uM, replicate 1
# [8] = 24 h, 10 µM, compound concentration 10 uM, replicate 2
# [9] = 48 h, 1 µM, compound concentration 1 uM, replicate 1
# [10] = 48 h, 1 µM, compound concentration 1 uM, replicate 2
# [11] = 48 h, 10 µM, compound concentration 10 uM, replicate 1
# [12] = 48 h, 10 µM, compound concentration 10 uM, replicate 2
structure (smiles),measurement,setting,value
O=c1cc(N2CCOCC2)oc2c(-c3cccc4c3sc3ccccc34)cccc12,Population Apoptotic (%),[1],46%
same,Population Fragmented Nuclei (%),[1],7%
same,Population Hoechst High Intensity Objects (%),[1],12%
same,Population Membrane Permeable-Phenotype (%),[1],3%
same,Population Mitochondria Different-Phenotype (%),[1],92%
same,Population Mitotic Cells (%),[1],53%
same,Population Normal (%),[1],87%
same,Population Pyknosed Nuclei (%),[1],52%
same,Population Tubulin-Different-Phenotype (%),[1],58%
same,Total Cell Count,[1],283
same,Population Apoptotic (%),[2],14%
same,Population Fragmented Nuclei (%),[2],5%
same,Population Healthy Nuclei (%),[2],40%
same,Population Hoechst High Intensity Objects (%),[2],4%
same,Population Membrane Permeable-Phenotype (%),[2],1%
same,Population Mitochondria Different-Phenotype (%),[2],20%
same,Population Mitotic Cells (%),[2],85%
same,Population Normal (%),[2],95%
same,Population Pyknosed Nuclei (%),[2],53%
same,Population Tubulin-Different-Phenotype (%),[2],19%
same,Total Cell Count,[2],224
same,Population Apoptotic (%),[3],61%
same,Population Fragmented Nuclei (%),[3],16%
same,Population Healthy Nuclei (%),[3],14%
same,Population Hoechst High Intensity Objects (%),[3],14%
same,Population Membrane Permeable-Phenotype (%),[3],8%
same,Population Mitochondria Different-Phenotype (%),[3],100%
same,Population Mitotic Cells (%),[3],38%
same,Population Normal (%),[3],85%
same,Population Pyknosed Nuclei (%),[3],68%
same,Population Tubulin-Different-Phenotype (%),[3],91%
same,Total Cell Count,[3],192
same,Population Apoptotic (%),[4],49%
same,Population Fragmented Nuclei (%),[4],8%
same,Population Healthy Nuclei (%),[4],7%
same,Population Hoechst High Intensity Objects (%),[4],6%
same,Population Mitochondria Different-Phenotype (%),[4],91%
same,Population Mitotic Cells (%),[4],50%
same,Population Normal (%),[4],93%
same,Population Pyknosed Nuclei (%),[4],83%
same,Population Tubulin-Different-Phenotype (%),[4],83%
same,Total Cell Count,[4],172
same,Population Apoptotic (%),[5],53%
same,Population Fragmented Nuclei (%),[5],9%
same,Population Healthy Nuclei (%),[5],44%
same,Population Hoechst High Intensity Objects (%),[5],12%
same,Population Membrane Permeable-Phenotype (%),[5],2%
same,Population Mitochondria Different-Phenotype (%),[5],77%
same,Population Mitotic Cells (%),[5],46%
same,Population Normal (%),[5],87%
same,Population Pyknosed Nuclei (%),[5],46%
same,Population Tubulin-Different-Phenotype (%),[5],40%
same,Total Cell Count,[5],310
same,Population Apoptotic (%),[6],16%
same,Population Fragmented Nuclei (%),[6],3%
same,Population Healthy Nuclei (%),[6],60%
same,Population Hoechst High Intensity Objects (%),[6],4%
same,Population Membrane Permeable-Phenotype (%),[6],3%
same,Population Mitochondria Different-Phenotype (%),[6],22%
same,Population Mitotic Cells (%),[6],83%
same,Population Normal (%),[6],95%
same,Population Pyknosed Nuclei (%),[6],36%
same,Population Tubulin-Different-Phenotype (%),[6],38%
same,Total Cell Count,[6],272
same,Population Apoptotic (%),[7],61%
same,Population Fragmented Nuclei (%),[7],15%
same,Population Healthy Nuclei (%),[7],12%
same,Population Hoechst High Intensity Objects (%),[7],16%
same,Population Membrane Permeable-Phenotype (%),[7],0%
same,Population Mitochondria Different-Phenotype (%),[7],100%
same,Population Mitotic Cells (%),[7],38%
same,Population Normal (%),[7],83%
same,Population Pyknosed Nuclei (%),[7],71%
same,Population Tubulin-Different-Phenotype (%),[7],100%
same,Total Cell Count,[7],206
same,Population Apoptotic (%),[8],60%
same,Population Fragmented Nuclei (%),[8],7%
same,Population Healthy Nuclei (%),[8],22%
same,Population Hoechst High Intensity Objects (%),[8],2%
same,Population Mitotic Cells (%),[8],39%
same,Population Normal (%),[8],97%
same,Population Pyknosed Nuclei (%),[8],69%
same,Total Cell Count,[8],186
same,Population Apoptotic (%),[9],30%
same,Population Fragmented Nuclei (%),[9],17%
same,Population Healthy Nuclei (%),[9],42%
same,Population Hoechst High Intensity Objects (%),[9],9%
same,Population Membrane Permeable-Phenotype (%),[9],2%
same,Population Mitochondria Different-Phenotype (%),[9],44%
same,Population Mitotic Cells (%),[9],70%
same,Population Normal (%),[9],90%
same,Population Pyknosed Nuclei (%),[9],40%
same,Population Tubulin-Different-Phenotype (%),[9],45%
same,Total Cell Count,[9],384
same,Population Apoptotic (%),[10],14%
same,Population Fragmented Nuclei (%),[10],7%
same,Population Healthy Nuclei (%),[10],77%
same,Population Hoechst High Intensity Objects (%),[10],3%
same,Population Membrane Permeable-Phenotype (%),[10],3%
same,Population Mitochondria Different-Phenotype (%),[10],6%
same,Population Mitotic Cells (%),[10],85%
same,Population Normal (%),[10],96%
same,Population Pyknosed Nuclei (%),[10],15%
same,Population Tubulin-Different-Phenotype (%),[10],26%
same,Total Cell Count,[10],477
same,Population Apoptotic (%),[11],68%
same,Population Fragmented Nuclei (%),[11],24%
same,Population Healthy Nuclei (%),[11],20%
same,Population Hoechst High Intensity Objects (%),[11],17%
same,Population Membrane Permeable-Phenotype (%),[11],0%
same,Population Mitochondria Different-Phenotype (%),[11],100%
same,Population Mitotic Cells (%),[11],31%
same,Population Normal (%),[11],82%
same,Population Pyknosed Nuclei (%),[11],55%
same,Population Tubulin-Different-Phenotype (%),[11],93%
same,Total Cell Count,[11],186
same,Population Apoptotic (%),[12],61%
same,Population Fragmented Nuclei (%),[12],8%
same,Population Healthy Nuclei (%),[12],29%
same,Population Hoechst High Intensity Objects (%),[12],8%
same,Population Mitochondria Different-Phenotype (%),[12],94%
same,Population Mitotic Cells (%),[12],38%
same,Population Normal (%),[12],91%
same,Population Pyknosed Nuclei (%),[12],62%
same,Population Tubulin-Different-Phenotype (%),[12],96%
same,Total Cell Count,[12],185
